The text below walks through data of article PMC6393846 (Future Microbiology, 2019).

The test system of assay [1] is S. epidermidis. Kind of assay: Antibiotics combined with plantaricins, summary statements. It is filed as cell-based, Staphylococcus epidermidis. Conditions: summary in abstract/discussion; PlnEF with antibiotic; strain not specified. The method, boiled down: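 Broth microdilution with S. epidermidis grown overnight in LB at 37 °C with shaking and adjusted by viable count. Twofold antibiotic series: vancomycin and teicoplanin 0.097–50 μg/ml, gentamicin 0.0097–5 μg/ml, tetracycline 0.016–8 μg/ml. Each well also held a fixed paired plantaricin at 12.5 or 6.25 μM, each partner peptide equimolar. MIC/MBC read after 20 h.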

Assay [2] concerns Staphylococcus epidermidis ATCC 12228. Kind of assay: microbe, parasite or virus in culture. Conditions: ATCC12228.
In assay [3] the test system is S. epidermidis 126 (hGISE clinical isolate). The experiment in a line: Broth microdilution MIC/MBC, clinical isolate. It is filed as cell-based, Staphylococcus epidermidis. Conditions: for MIC: Staphylococcus epidermidis.
The subject of assay [4] is Staphylococcus epidermidis ATCC 12228. Conditions: for reduction of the MIC of the antibiotic in the presence of PlnJK: 12.5 μM PlnJK with antibiotic versus antibiotic alone.
Where [5] appears, read: 12.5 μM PlnEF with antibiotic versus antibiotic alone.

In brackets after ≈: the same amount, converted by molar mass.

For `CNC(C)C1CCC(N)C(OC2C(N)CC(N)C(OC3OCC(C)(O)C(NC)C3O)C2O)O1` (stereo not drawn) [Gentamicin], the “enhancement of the effects of the antibiotic by plantaricin” value (shortened to “enhancement”) in assay [1] is greater than 500 fold. Further, in assay [2], the MIC worked out at 0.31 µg/mL (≈ 0.649 µM). In assay [3] (setting [5]), the “reduction of the MBC of the antibiotic in the presence of PlnEF” value was determined as 260 fold and the “reduction of the MIC of the antibiotic in the presence of PlnEF” value is recorded as 500 fold. Further, in assay [3], the MIC was greater than 5 µg/mL. Moreover, the “reduction of the MIC of the antibiotic in the presence of PlnJK” value in assay [4] was “approximately sevenfold”.
In the case of `CN(C)[C@@H]1C(O)=C(C(N)=O)C(=O)[C@@]2(O)C(O)=C3C(=O)c4c(O)cccc4[C@@](C)(O)[C@H]3C[C@@H]12` [Tetracycline], the “enhancement” value in assay [1] is greater than 500 fold. In addition, the “reduction of the MIC of the antibiotic in the presence of PlnEF” value is given as 125 fold in assay [3] (setting [5]) and 500 fold in assay [4] (setting [5]). Also, the MIC in assay [3] is no less than 2 µg/mL.
Turning to `CN[C@H](CC(C)C)C(=O)N[C@H]1C(=O)N[C@@H](CC(N)=O)C(=O)N[C@H]2C(=O)N[C@H]3C(=O)N[C@H](C(=O)N[C@H](C(=O)O)c4cc(O)cc(O)c4-c4cc3ccc4O)[C@H](O)c3ccc(c(Cl)c3)Oc3cc2cc(c3O[C@@H]2O[C@H](CO)[C@@H](O)[C@H](O)[C@H]2O[C@H]2C[C@](C)(N)[C@H](O)[C@H](C)O2)Oc2ccc(cc2Cl)[C@H]1O` [Vancomycin], the “enhancement” value in assay [1] is listed as greater than 30 fold. In assay [2], this compound had an MBC of 6.25 µg/mL (≈ 4.31 µM) and an MIC of 3.1 µg/mL (≈ 2.14 µM).
Take Teicoplanin: in assay [1], the “enhancement” value is on record as greater than 30 fold. For the same compound, in assay [4], the “reduction of the MIC of the antibiotic in the presence of PlnJK” value is listed as “twofold”.
